The results in this text go back to ChEMBL document CHEMBL1817543, “New nitric oxide or hydrogen sulfide releasing aspirins” (J Med Chem, 2011).

As a reminder, the half-life is the time needed for the level to fall by half in the phase considered. A lower half-life goes with fast loss. As usually defined, the IC50 is the concentration needed to halve the response being measured. Usually EC50 stands for the concentration at which the effect is half-maximal.

Calls of active or inactive are those of the source.

The nature of series [1]: Half life in human serum at 200 uM by RP-HPLC analysis. It is filed as ADME. The procedure, abridged:
(§1)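 DMSO stock (10 mM) added to prewarmed human serum (male AB plasma) to a final 200 μM. Incubated at 37 ± 0.5 °C; aliquots deproteinized with acetonitrile containing 0.1% TFA. Parent, aspirin and metabolites quantified by RP-HPLC, calibration 1–200 μM. Pseudo-first-order half-life; peak aspirin expressed as % of initial carbonate. At least triplicate.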

A short description of series [2]: Antiaggregatory activity in plasma rich human platelets assessed as inhibition of collagen-induced platelet aggregation preincubated for 10 mins before collagen challenge measured 10 mins after stimulus addition. It is filed as functional. An outline of the steps:
(§2)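 Human PRP from citrated venous blood of drug-free healthy volunteers, centrifuged 210g for 20 min. Compound (vehicle 0.5% DMSO) preincubated 10 min, then collagen at submaximal 0.8–1.5 μg/mL. Light-transmission aggregometry with stirring at 1000 rpm, 37 °C, recorded 10 min. Reported as % inhibition versus control (at 300 μM) or IC50 by nonlinear regression. At least five experiments.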

Series [3] can be described thus: Chemical stability of the compound in acidic medium assessed as unchanged compound after 3 hrs at pH 1 by RP-HPLC analysis. It is filed as physicochemical. As to conditions: read-out: Stability. An outline of the steps:
(§3)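 A 0.5 mM DMSO solution (2 mL) was diluted to 10 mL with 0.1 M HCl (pH 1.0) or 50 mM phosphate buffer (pH 7.4). Held at 37 ± 0.5 °C and sampled over time by RP-HPLC on C18 with acetonitrile/water 0.1% TFA gradient. Percent unchanged reported at 3 h. Triplicate.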

Series [4] in a line: Chemical stability of the compound in phosphate buffer assessed as unchanged compound after 3 hrs at pH 7.4 by RP-HPLC analysis. The format is physicochemical. As to conditions: read-out: Stability. An outline of the steps:
as §3

For a further series, the species on record is Homo sapiens. Kind of series: Chemical stability of compound in human serum assessed as maximal amount of aspirin released. It is filed as ADME. An outline of the steps:
as §1

Series [5] has as its system Aorta. Put plainly: Vasodilatory activity at endothelium denuded Wistar rat thoracic aorta assessed as relaxation of phenylephrine-induced contraction preincubated for 30 mins before phenylephrine challenge in presence of 1 uM soluble guanylate cyclase inhibitor H-[1,2,4]Oxadiazolo[4,3-a]quinoxalin-1-one. The format is functional, tissue-based. The procedure, abridged: (§4)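 Male Wistar rat (180–200 g) thoracic aorta strips at 37 °C, 95% O2/5% CO2, pH 7.4, equilibrated 1.5 h, then precontracted with 1 μM L-phenylephrine. Cumulative vasodilator concentrations added at plateau; isometric recording. EC50 ± SEM from at least five experiments. ODQ runs: 1 μM inhibitor added before contraction, preincubated ≥30 min before vasodilator.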

The subject of series [6] is Aorta. Put plainly: Vasodilatory activity at endothelium denuded Wistar rat thoracic aorta assessed as relaxation of phenylephrine-induced contraction. The format is functional, tissue-based. The procedure, abridged: as §4
Another series deals with Platelet. Kind of series: Antiaggregatory activity in plasma rich human platelets assessed as inhibition of collagen-induced platelet aggregation at 300 uM preincubated for 10 mins before collagen challenge measured 10 mins after stimulus addition. The format is functional. The procedure, abridged: as §2
The test system of series [7] is Aorta. Put plainly: Vasodilatory activity at endothelium denuded Wistar rat thoracic aorta assessed as relaxation of KCl-induced contraction preincubated for 30 mins before KCl challenge in presence of 10 uM ATP-modulated K+ channel inhibitor glibenclamide. The format is functional, tissue-based. An outline of the steps:
(§5)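 Endothelium-denuded thoracic aorta strips from male Wistar rats (180–200 g) at 37 °C, gassed 95% O2/5% CO2, pH 7.4. Equilibrated 1.5 h, contracted with 25 mM KCl, then cumulative compound concentrations added at plateau; isometric tension recorded. EC50 ± SEM; at least five experiments. For glibenclamide runs, 10 μM added before contraction, ≥30 min before vasodilator.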

The test system of series [8] is Aorta. Kind of series: Vasodilatory activity at endothelium denuded Wistar rat thoracic aorta assessed as relaxation of KCL-induced contraction preincubated for 30 mins before KCL challenge. It is filed as functional, tissue-based. The procedure, abridged:
as §5

Take `CC(=O)Oc1ccccc1C(=O)OCOC(=O)OCCOc1ccc(-c2cc(=S)ss2)cc1`: the half-life at 200 µM in series [1] is 3 min. Further, the IC50 in series [2] is 16 µM. The figures for the remaining at 3 h in [3] and in series [4] were 98% and 96%, respectively. Further, the Activity in the series filed under Homo sapiens turned out to be 42%.

Consider `CC(=O)Oc1ccccc1C(=O)OCOC(=O)Oc1ccc(CC(CO[N+](=O)[O-])O[N+](=O)[O-])cc1` (configuration not stated), for which the half-life at 200 µM in [1] came out at 2.2 min. For the same compound, the IC50 in series [2] was 103 µM. Moreover, the remaining at 3 h in series [3] was 98%; in series [4] it was 95%. Moreover, in the series filed under Homo sapiens, the Activity amounted to 34%.

On to `O=[N+]([O-])OCC(Cc1ccc(O)cc1)O[N+](=O)[O-]` (configuration not stated), for which the concentration giving a half-maximal response (EC50) in the series on Aorta [5] was more than 100 µM; in the series with Aorta [6], 0.13 µM. Also, the result in the series with Platelet was inactive.

In series [1], `CC(=O)Oc1ccccc1C(=O)OCOC(=O)OCCCO[N+](=O)[O-]` showed a half-life at 200 µM of less than 1 min. Moreover, the IC50 in [2] is 194 µM. Moreover, the remaining at 3 h in [3] and in [4] was 98% throughout. The Activity in the series listed under Homo sapiens is listed as 9%.

As to `OCCOc1ccc(-c2cc(=S)ss2)cc1`, the EC50 with Aorta [7] was found to be 16 µM; in the series with Aorta [8], 8 µM.

On to `O=[N+]([O-])OCCCO` [ABRUCOMSTAT], for which the figures for the EC50 with Aorta [5] and in the series on Aorta [6] were more than 100 µM and 4 µM, respectively. In the series with Platelet, the result was inactive.

For `Oc1ccc(-c2cc(=S)ss2)cc1`, the half-maximal effective concentration (EC50) in the series with Aorta [7] was found to be 17 µM; in the series with Aorta [8], 5.9 µM. Besides, the result in the series on Platelet was inactive.

In [1], `CC(=O)Oc1ccccc1C(=O)O` [ASPIRIN] displayed a half-life at 200 µM of 63 min. Further, in series [2], the IC50 is 54 µM. Moreover, the remaining at 3 h in series [3] and in series [4] was 90% in each case.

Regarding `CC(=O)Oc1ccccc1C(=O)OCOC(=O)Oc1ccc(-c2cc(=S)ss2)cc1`, the half-life at 200 µM in series [1] worked out at 2.1 min. Besides, the IC50 in series [2] was found to be 150 µM. Besides, the remaining at 3 h came to 96% in series [3] and 80% in [4]. The Activity in the series filed under Homo sapiens worked out at 36%.

`CC(=O)Oc1ccccc1C(=O)OCOC(=O)OCC(CO[N+](=O)[O-])O[N+](=O)[O-]` (configuration not stated) displayed a half-life at 200 µM in [1] of less than 1 min. Also, the IC50 in [2] stood at 93 µM. Further, the remaining at 3 h is 98% in series [3] and 85% in [4]. The Activity in the series filed under Homo sapiens came to 25%.

On to `CC(=O)Oc1ccccc1C(=O)OCOC(=O)Oc1ccc(CCCO[N+](=O)[O-])cc1`, for which, in series [1], the half-life at 200 µM was determined as 1.6 min. Besides, the IC50 in series [2] worked out at 68 µM. Further, the remaining at 3 h in [3] and in series [4] was 98% throughout. Moreover, in the series listed under Homo sapiens, the Activity worked out at 40%.

In the case of `O=[N+]([O-])OCCCc1ccc(O)cc1`, the figures for the EC50 with Aorta [5] and in the series on Aorta [6] were more than 100 µM and 1 µM, respectively.
